Test results: ChEMBL document CHEMBL4513216, “Probing the Open Global Health Chemical Diversity Library for Multistage-Active Starting Points for Next-Generation Antimalarials” (ACS Infect Dis, 2020)

Assay: Toxicity liver stage against HepG2, at 10uM
Assay type: cell-based
Design: test concentration 10 uM, cell line HepG2-A16-CD81EGFP
Conditions: human, HepG2-A16-CD81EGFP cells; read-out: INHIBITION
Outline: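 Uninfected HepG2-A16-CD81EGFP cells, 3 × 10^3 per well, 1536-well, plated on prespotted compound at 10 μM final, parasite-free screening media added to match infected plates; puromycin 10 μM positive, DMSO 0.5% negative; run in parallel with 48 h PbLuc assay at 37 °C, 5% CO2; viability by CellTiter-Glo luminescence, normalized to controls.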

SMILES	cytotoxicity at 10 µM
O=C1C(NS(=O)(=O)c2ccc(F)c(F)c2)CCN1Cc1ccccc1 (stereo not drawn)	-2.81%
Cc1noc(C)c1-c1nc(C2CCCN(CCC(N)=O)C2)ccc1CO (stereo not drawn)	-2.66%
Cc1ccsc1CNC(=O)Cc1c(C)nc2c(c1C)c(=O)[nH]n2C	-0.168%
O=C1COC2(COCCN(Cc3cccnc3)C2)CN1c1ccoc1 (stereo not drawn)	3.22%
Cc1ccc(-c2ncc(C(=O)NCCNC(=O)C3CC3)s2)c(C)c1	-23.8%
Cc1cc(O)c(OCC(=O)/N=c2/[nH]c3c(s2)CCC3)cn1	10.4%
CCN(CC)C(=O)[C@@H]1C[C@@H](N)CN1C(=O)c1cc2c([nH]c1=O)CCC2	-2.79%
Cc1cc2ccccc2n1CCC(=O)N1CCCC1Cn1cccn1 (stereo not drawn)	2.15%
Cn1cc(C#N)cc1C(=O)N1CCC2(CCCN(CC3CCC3)C2=O)C1 (stereo not drawn)	-4.3%
CCN1CCC(NC(=O)CN2CCc3c(ncn3C)C2)CC1	1.85%
Cc1ccc(C(=O)Nc2cn[nH]c2)cc1	-8.83%
COc1ccc(OCc2nc3cc4c(cc3c(=O)o2)OCCCO4)cc1	5.73%
O=C1CSC(c2ccncc2)c2c(n(C3CCOCC3)[nH]c2=O)N1 (stereo not drawn)	-19.4%
Cc1nnc(CN(C)C2CCN(CCc3ccccn3)CC2)o1	1.04%
C[C@H]1C(=O)NC[C@H]2CN(Cc3cccc(F)c3)C[C@H]21	0.964%
CC(=O)N1CCc2nc3sc(C(N)=O)c(N)c3c(C(F)(F)F)c2C1	6.28%
O=C1[C@@H]2CN(c3ncccc3Cl)C[C@]2(C(=O)O)CN1CC1CC1	1.04%
CC(C)Cc1nc(CSC2CCCN(c3cnn(C)c3)C2=O)no1 (stereo not drawn)	17.7%
Cc1cc(CNC2CCCN(c3cccnn3)C2)no1 (stereo not drawn)	-15%
CCn1ncc2c1CCCC2NCc1csc(C(C)C)n1 (stereo not drawn)	-1.69%
O=C(CN1CCOCC1CC(=O)c1ccco1)NCc1ccccn1 (stereo not drawn)	-4.92%
CC[C@H](C)Nc1ncc(-c2cccc(NC(=O)CNC)c2)cn1	-4.97%

SMILES	cytotoxicity at 10 µM
Cc1nn(C)c(C)c1CNC(=O)c1cc(NC(=O)C2CC2)n(C)n1	5.31%
CN1CCC(NC(=O)c2cc(Br)cc(Cl)c2O)C1=O (stereo not drawn)	-5.79%
Cc1cc(C)c(N(CC(O)CNCc2ccco2)S(C)(=O)=O)c(C)c1 (stereo not drawn)	-12.5%
CS(=O)(=O)CCC(=O)N1C[C@H]2CC[C@@H](C1)N(Cc1ccccn1)C2=O	7.23%
O=C(NC1(C(=O)NC2CCCC2)CCCC1)c1ccc2[nH]ncc2c1	4.73%
COc1ccc([C@@H]2C[C@H](NC(C)=O)C[C@H](CCc3ccccc3)O2)cn1	-3.13%
Cc1noc(C)c1CCCNC(=O)Nc1cccc([S+](C)[O-])c1 (stereo not drawn)	-0.595%
CN(Cc1cn2c(n1)CN(C(=O)C1CCCO1)CC2)Cc1ccco1 (stereo not drawn)	8.24%
COc1ccc(NC(=O)C(C)n2cncn2)cn1 (stereo not drawn)	-16.4%
CC(C)CNC(=O)c1cc2c(s1)CCN2S(C)(=O)=O	-0.522%
CC(=O)Nc1ccc(-c2cn(CCn3c(C)cc(C)nc3=O)nn2)cc1	5.03%
CCc1[nH]c2c(CNC(=O)C3CCC(=O)NC3)cc(C)cc2c1C (stereo not drawn)	-3.79%
O=C(CCn1ccnc1)N1C[C@@H](O)[C@H](Oc2cccc(F)c2)C1	-21.6%
Cc1ncsc1C(=O)N1CCCC(n2cncn2)C1 (stereo not drawn)	0.364%
COc1ccnc(N2CCN(C(=O)Cc3ccc(C)s3)CC2)n1	0.818%
Cn1ccnc1CN(Cc1ccccn1)Cc1ccccc1Cl	11.5%
CN(Cc1ccccc1)c1cnn(CC2COCCO2)c(=O)c1 (stereo not drawn)	-12.4%
CN(Cc1cccc(C(F)(F)F)c1)Cc1nc(-c2cnccn2)no1	1.35%
Cc1ccc2cc(C(=O)N3CCCC3Cn3cccn3)[nH]c2c1 (stereo not drawn)	-7.39%
O=C(c1ccccn1)N1C[C@H]2CC[C@@H](C1)N(C(=O)CCC1CCCC1)C2	3.07%
COC(=O)c1cccc(S(=O)(=O)Nc2ccc(F)c(C(N)=O)c2)c1	8.67%
O=C(c1cccnc1N1CCOC(c2ccc(Cl)cc2)C1)N1CCCC1 (stereo not drawn)	7.21%

SMILES	cytotoxicity at 10 µM
COCCNC(=O)c1cc2c(nc1O)CC(c1cccs1)CC2=O (stereo not drawn)	11.9%
CC(C)[C@H](NC(=O)NC1CCS(=O)(=O)C1)C(=O)Nc1cccnc1 (stereo partly drawn)	6.85%
CCc1nc(CC(=O)NCC(Cc2ccc(F)cc2)C(N)=O)cs1 (stereo not drawn)	-0.86%
CNC(=O)c1cccc(CN2CCN(C3=NCC(C)(C)S3)CC2)c1	-2.37%
Cn1cc(CN2CCOCC3(C2)CN(c2ccccc2)C(=O)CO3)cn1 (stereo not drawn)	0.436%
Cc1nn(C)c(C)c1NC(=O)CCn1ncc2ccc(Cl)cc21	7.38%
COc1ccc(C2c3c(N)nc(SC)nc3N=C3CCCC(=O)C32)cc1 (stereo not drawn)	-18.7%
Cn1nccc1CCC(=O)N1CCC(c2cnccn2)CC1	-21.7%
Cc1cc(C(F)(F)F)nn1CCNC(=O)C(C)n1ccnc1C(C)C (stereo not drawn)	-5.24%
CN1CCN(C(=O)c2cnsn2)c2ccc(F)cc21	3.47%
CN1CCO[C@@H]2CN(S(=O)(=O)c3ccc(F)cc3)CC[C@@H]2C1	2.56%
O=C(NCCCN1CCCCC1)c1n[nH]c(=O)c2ccccc12	-30.9%
Cc1ccc2nc(C)c(C)c(C(=O)N[C@H]3COC[C@@H]3N3CCCC3)c2c1	-45.8%
Cn1ccc(C(=O)N2CCN(CC(O)C(C)(C)C)CC2)cc1=O (stereo not drawn)	2.76%
N#Cc1ccc(Cn2cncn2)c(F)c1	-1.49%
CSCCC(=O)N1CCC(Oc2cc(C)ccc2F)(C(=O)O)CC1	-6.02%
Cc1nn(C)c(C)c1OCC(=O)NCc1cccc(C(=O)O)c1	-3.83%
Cc1nc(CN2CCCN(CCOc3cccc(C#N)c3)CC2)no1	-5.85%
O=C(C1CC1)N1C[C@H]2CCCN(S(=O)(=O)c3ccc(Cl)s3)[C@H]2C1	8.26%
CN1CCc2[nH]cnc2C12CCN(Cc1ccc3nsnc3c1)CC2	5.05%
CCOc1cc(C)ccc1NS(=O)(=O)c1cc(C)c(C(=O)O)s1	-6.44%
OCCNc1nccc(-c2c[nH]nc2-c2ccncc2)n1	-9.52%

SMILES	cytotoxicity at 10 µM
CCS(=O)(=O)CCCN1CCSCC1c1ccc(Cl)cc1 (stereo not drawn)	-5.05%
Cc1ccc(-c2nc(CNc3ccc(C(N)=O)c(C)c3)cs2)o1	23.9%
Cc1cnn(C2CCCN(C(=O)c3cc(-c4ccco4)[nH]n3)C2)c1 (stereo not drawn)	-9.48%
Cc1cc(CN2CC[C@H]3C[C@H](C(=O)N(C)C)O[C@@H]3C2)no1	-5.53%
COc1cccc(OCC(=O)N2CCCSCC2CN2CCOCC2)c1 (stereo not drawn)	4.01%
CCc1noc(C(C)N(C)CC(=O)Nc2ccc(C)cc2)n1 (stereo not drawn)	-6.42%
CC(C)(O)CN1CCN(C(=O)c2sccc2C#N)CC1	-7.3%
O=C(NCC1=CCCCC1)C(c1cccnc1)N1CCCC1 (stereo not drawn)	-3.78%
Cc1cc(C(=O)N2CCCC(C(=O)c3nccn3C)C2)c(=O)[nH]c1C (stereo not drawn)	3.15%
CN(c1ccc(OCc2cnc(Cl)s2)cc1)S(C)(=O)=O	0.867%
COCCO[C@H]1CCN(C(=O)c2ccsc2)[C@H]1Cc1cnn(C)c1	-72.8%
CCOC(=O)NC1CCCN(c2cncc(Br)c2)C1 (stereo not drawn)	-46.4%
CCc1nc(CNCC2CCCN2c2cc(NC)ncn2)cs1 (stereo not drawn)	-9.11%
O=C1CCC(C(=O)N(Cc2ccsc2)CC2CCCO2)=NN1 (stereo not drawn)	-7.97%
COc1c(C2CCCN2CC(=O)NCc2ccccn2)c(C)nn1C (stereo not drawn)	-0.671%
Cc1cccc(S(=O)(=O)N2C[C@@H]3C[C@H](C(=O)NCC4CC4)[C@H](C2)O3)c1	-2.35%
Cc1ccsc1CN1CCC(c2cc(C(C)C)n[nH]2)CC1	1.13%
O=C(OC1CCC1)c1ncccc1OCC(F)(F)F	-12.6%
Cn1cccc1C(=O)N1CCN(CC2CC2)c2ncccc2C1	-21.9%
Cc1nc(CN2CCC(CNC(=O)C3(C)CCCC3)CC2)oc1C	7.66%
COCCCN1C(=O)CC[C@H]2CN(c3nc4ccccc4s3)CC[C@H]21	-9.59%
COc1cccc2ccc(CN3CCN(c4ccncc4)CC3)nc12	-1.36%

SMILES	cytotoxicity at 10 µM
CC(NC(=O)NCCCn1cccn1)c1cccnc1 (stereo not drawn)	23.1%
COCc1cccc(CNCc2c(C)nn(C)c2N(C)C)c1	1.08%
COc1cccc([C@H]2CN(CCCS(=O)(=O)N(C)C)C[C@@H]2N)c1	-1.18%
CN(CC1CCCCC1)C(=O)c1cn(C)nc1-c1cccnc1	2.2%
O=C1CCc2cc(NC(=O)C3CCCN3c3nccs3)ccc2N1 (stereo not drawn)	-10.8%
O=C(NC1CC1)[C@@H]1C[C@@H]2CCN(Cc3ccccc3)C[C@@H]2O1	-65.8%
O=C(NC(C1CC1)C1CC1)c1cccc[n+]1[O-]	10.8%
O=C(C1CCCCN1Cc1nc(-c2ccco2)no1)N1CCCC1 (stereo not drawn)	-4.64%
FC(F)(F)c1cc(C2CCCN(c3ncccn3)C2)n2ccnc2n1 (stereo not drawn)	10.4%
Cc1nccc(CN2CC[C@H](Oc3cccc(F)c3)[C@@](C)(O)C2)n1	2.84%
Cc1cc(C(=O)N2CCCC(C)C2)ccc1NCc1nc(C(C)C)no1 (stereo not drawn)	-9.84%
CN1CCc2nc(C3CCCN(C(=O)CC(C)(C)C)C3)ncc2C1 (stereo not drawn)	-10.3%
c1ccc2c(N3CCOCC3)cnnc2c1	-6.06%
COCC(=O)NCCc1nc2cc(-c3ccc(OC)cc3)ncn2n1	10.5%
CCOC(=O)N1CCC(C(=O)c2cc(F)ccc2F)CC1	-8.11%
CC1c2ncc(CN3CCN(C)CC3)n2CCN1Cc1ccccn1 (stereo not drawn)	-0.23%
OCCN1CCN(Cc2cn(-c3ccccc3)nn2)CC1	1.42%
CCOC(=O)C1CCN(Cc2c(O)ccc3oc4c(c23)CCCC4)CC1	-1.2%
Cc1occc1C(=O)NCC(=O)NCCOc1ccc2c(c1)CCC2	-2.83%
CCc1ccccc1OC1CN(C(=O)CN(C)Cc2cccnc2)C1	1.61%
